Calls of active or inactive are those of the source. No cut-off for these calls is given here.
Key:
[1] = molecular target: Proto-oncogene tyrosine-protein kinase ROS (Homo sapiens, UniProt P08922); experiment: Competitive binding affinity to human ROS1
[2] = Drug uptake in blood of Lewis rat collagen-induced arthritis model at 30 mg/kg, po qd administered on day 15 post immunization measured at 24 hrs on day 18; assay type: ADME, organism-based; design: dose 30 mg/kg, route oral; details: read-out: Drug uptake
In short: (§1)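 Collagen-arthritic Lewis rats given 3, 10 or 30 mg/kg p.o. once daily from day 15; blood levels measured on day 18 (third day of treatment) at 4, 8 and 24 h after dosing.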

Canis familiaris [3] = species: Canis familiaris; experiment: Hepatotoxicity in dog assessed as bile plugs measured for 4 weeks by GLP study; assay type: toxicity, organism-based, Canis lupus familiaris; details: in vivo, 672 h
[4] = molecular target: Interleukin-1 receptor-associated kinase 1 (Homo sapiens, UniProt P51617); experiment: Competitive binding affinity to human IRAK1
Sequence of Interleukin-1 receptor-associated kinase 1 (P51617 whole entry): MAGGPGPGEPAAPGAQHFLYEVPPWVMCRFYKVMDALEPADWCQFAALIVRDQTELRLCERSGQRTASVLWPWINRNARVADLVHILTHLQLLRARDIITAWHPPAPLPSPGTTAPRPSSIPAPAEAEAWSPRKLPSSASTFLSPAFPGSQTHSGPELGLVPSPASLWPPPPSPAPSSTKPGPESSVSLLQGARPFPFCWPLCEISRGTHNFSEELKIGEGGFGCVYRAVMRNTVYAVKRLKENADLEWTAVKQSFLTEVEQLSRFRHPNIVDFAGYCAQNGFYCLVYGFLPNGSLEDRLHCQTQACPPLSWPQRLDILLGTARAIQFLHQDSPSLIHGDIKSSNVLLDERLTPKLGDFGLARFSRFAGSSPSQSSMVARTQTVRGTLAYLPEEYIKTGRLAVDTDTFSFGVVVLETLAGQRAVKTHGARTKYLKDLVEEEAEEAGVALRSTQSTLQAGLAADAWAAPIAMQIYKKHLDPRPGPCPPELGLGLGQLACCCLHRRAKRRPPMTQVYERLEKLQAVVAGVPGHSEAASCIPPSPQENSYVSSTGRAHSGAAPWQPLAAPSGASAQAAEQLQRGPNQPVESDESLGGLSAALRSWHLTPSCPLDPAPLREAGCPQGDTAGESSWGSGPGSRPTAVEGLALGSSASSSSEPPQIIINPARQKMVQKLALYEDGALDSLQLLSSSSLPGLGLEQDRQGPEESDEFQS

[5] = Clearance in Sprague-Dawley rat at 1 mg/kg, iv and 3 mg/kg, po administered as cassette dosing; assay type: ADME, organism-based; details: in vivo
In short: (§2)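 Rat PK: i.v. 1 mg/kg in NMP/PEG200 (3:7); p.o. 3 mg/kg in CMC/water/Tween (0.5:99:0.5). Exposure values dose normalized.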

[6] = Drug uptake in blood of Lewis rat collagen-induced arthritis model at 10 mg/kg, po qd administered on day 15 post immunization measured at 24 hrs on day 18; assay type: ADME, organism-based; design: dose 10 mg/kg, route oral; details: read-out: Drug uptake; in short: as §1
[7] = Drug uptake in Lewis rat blood at 22 mg/kg, po measured after 2 hrs; assay type: ADME, organism-based; design: dose 22 mg/kg, route oral; details: read-out: Drug uptake
In short: (§3)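 Single oral dose of 22 mg/kg to Lewis rats; blood sampled at 2, 4 and 24 h after dosing for compound level and ex vivo FcγR-induced phospho-SLP76 in peripheral blood monocytes.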

[8] = Drug uptake in Lewis rat blood at 22 mg/kg, po measured after 4 hrs; assay type: ADME, organism-based; design: dose 22 mg/kg, route oral; details: read-out: Drug uptake; in short: as §3
Rattus norvegicus [9] = experiment: Dose normalized Cmax in Sprague-Dawley rat at 1 mg/kg, iv and 3 mg/kg, po administered as cassette dosing; assay type: ADME, organism-based; details: in vivo; in short: as §2
[10] = Drug uptake in blood of Lewis rat collagen-induced arthritis model at 3 mg/kg, po qd administered on day 15 post immunization measured at 8 hrs on day 18; assay type: ADME, organism-based; design: dose 3 mg/kg, route oral; details: read-out: Drug uptake; in short: as §1
Canis familiaris [11] = species: Canis familiaris; experiment: Hepatotoxicity in dog assessed as single necrosis of hepatocytes measured for 4 weeks by GLP study; assay type: toxicity, organism-based, Canis lupus familiaris, Hepatocyte; details: 672 h
[12] = molecular target: Voltage-gated inwardly rectifying potassium channel KCNH2 (Homo sapiens, UniProt Q12809); experiment: Inhibition of human ERG expressed in CHO cells by automated Qpatch clamp assay; assay type: cell-based
Sequence of Voltage-gated inwardly rectifying potassium channel KCNH2 (Q12809 whole entry): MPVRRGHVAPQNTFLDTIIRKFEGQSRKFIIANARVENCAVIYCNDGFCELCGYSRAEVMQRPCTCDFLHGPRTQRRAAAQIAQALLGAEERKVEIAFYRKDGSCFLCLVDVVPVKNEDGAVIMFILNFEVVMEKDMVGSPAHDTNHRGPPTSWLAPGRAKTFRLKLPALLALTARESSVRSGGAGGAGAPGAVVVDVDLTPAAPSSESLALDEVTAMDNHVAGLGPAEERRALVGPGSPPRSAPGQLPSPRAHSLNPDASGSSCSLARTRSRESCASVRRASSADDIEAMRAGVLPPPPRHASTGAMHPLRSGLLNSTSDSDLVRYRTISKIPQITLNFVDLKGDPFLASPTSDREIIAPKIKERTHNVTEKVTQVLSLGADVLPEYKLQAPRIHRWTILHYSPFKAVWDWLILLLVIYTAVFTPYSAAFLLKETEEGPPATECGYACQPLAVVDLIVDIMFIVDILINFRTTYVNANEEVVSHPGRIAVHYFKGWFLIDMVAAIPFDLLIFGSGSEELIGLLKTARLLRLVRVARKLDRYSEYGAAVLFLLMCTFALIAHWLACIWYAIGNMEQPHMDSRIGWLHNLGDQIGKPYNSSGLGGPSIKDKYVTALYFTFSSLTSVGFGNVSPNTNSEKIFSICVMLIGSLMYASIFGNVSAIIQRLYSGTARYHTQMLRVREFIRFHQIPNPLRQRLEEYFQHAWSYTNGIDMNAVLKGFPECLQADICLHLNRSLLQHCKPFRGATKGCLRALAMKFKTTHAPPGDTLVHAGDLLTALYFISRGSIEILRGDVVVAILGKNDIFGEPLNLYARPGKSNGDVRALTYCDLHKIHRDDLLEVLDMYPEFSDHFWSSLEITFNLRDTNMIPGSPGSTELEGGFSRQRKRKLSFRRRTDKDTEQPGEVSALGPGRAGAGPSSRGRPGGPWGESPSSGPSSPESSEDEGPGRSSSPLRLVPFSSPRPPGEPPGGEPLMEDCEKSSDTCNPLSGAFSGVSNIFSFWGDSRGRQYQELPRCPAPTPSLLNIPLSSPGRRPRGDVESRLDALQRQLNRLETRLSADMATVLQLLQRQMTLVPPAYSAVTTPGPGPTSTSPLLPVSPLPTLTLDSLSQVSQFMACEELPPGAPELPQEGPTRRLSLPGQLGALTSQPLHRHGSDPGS

Canis familiaris [13] = species: Canis familiaris; experiment: Toxicity in dog assessed as prolongation of QT interval by telemetry study; assay type: organism-based, Canis lupus familiaris; details: in vivo
Rattus norvegicus [14] = experiment: Antiarthritic activity in Lewis rat collagen-induced arthritis model assessed as reduction of inflammatory cell infiltration in hind paw at 3 to 30 mg/kg, po qd administered on day 15 post immunization measured after day 28 by Giemsa/safranin O staining-based assay; assay type: functional, organism-based
In short: (§4)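 Female Lewis rats (140−160 g), arthritis induced by porcine collagen immunization (day 0) and boost (day 7); rats with swollen joints randomized, dosed orally once daily from day 15 to day 28. Hind paws taken on day 28, fixed in 10% buffered formalin for 48 h, decalcified over 16 days, paraffin-embedded; 3 μm sections stained with Giemsa and safranin O and scored.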

[15] = Drug uptake in blood of Lewis rat collagen-induced arthritis model at 30 mg/kg, po qd administered on day 15 post immunization measured at 8 hrs on day 18; assay type: ADME, organism-based; design: dose 30 mg/kg, route oral; details: read-out: Drug uptake; in short: as §1
Rattus norvegicus [16] = experiment: Antiarthritic activity in Lewis rat collagen-induced arthritis model assessed as reduction of proteoglycan loss in hind paw at 3 to 30 mg/kg, po qd administered on day 15 post immunization measured after day 28 by Giemsa/safranin O staining-based assay; assay type: functional, organism-based; in short: as §4
Rattus norvegicus [17] = species: Rattus norvegicus; experiment: Hepatotoxicity in rat assessed as single necrosis of hepatocytes measured for 4 weeks by GLP study; assay type: toxicity, organism-based, Hepatocyte; details: 672 h
[18] = Mean residence time in Beagle dog at 0.1 mg/kg, iv and 0.3 mg/kg, po; assay type: ADME, organism-based, Canis lupus familiaris; details: in vivo
In short: (§5)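 Beagle dogs dosed one-in-one. The i.v. dose was 0.1 mg/kg in NMP/PEG200 (3:7), and the p.o. dose was 0.3 mg/kg in MC/water (0.5:99.5). Blood levels were followed after each route.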

[19] = molecular target: Serine/threonine-protein kinase PAK 5 (Homo sapiens, UniProt Q9P286); experiment: Competitive binding affinity to human PAK7
Sequence of Serine/threonine-protein kinase PAK 5 (Q9P286 whole entry): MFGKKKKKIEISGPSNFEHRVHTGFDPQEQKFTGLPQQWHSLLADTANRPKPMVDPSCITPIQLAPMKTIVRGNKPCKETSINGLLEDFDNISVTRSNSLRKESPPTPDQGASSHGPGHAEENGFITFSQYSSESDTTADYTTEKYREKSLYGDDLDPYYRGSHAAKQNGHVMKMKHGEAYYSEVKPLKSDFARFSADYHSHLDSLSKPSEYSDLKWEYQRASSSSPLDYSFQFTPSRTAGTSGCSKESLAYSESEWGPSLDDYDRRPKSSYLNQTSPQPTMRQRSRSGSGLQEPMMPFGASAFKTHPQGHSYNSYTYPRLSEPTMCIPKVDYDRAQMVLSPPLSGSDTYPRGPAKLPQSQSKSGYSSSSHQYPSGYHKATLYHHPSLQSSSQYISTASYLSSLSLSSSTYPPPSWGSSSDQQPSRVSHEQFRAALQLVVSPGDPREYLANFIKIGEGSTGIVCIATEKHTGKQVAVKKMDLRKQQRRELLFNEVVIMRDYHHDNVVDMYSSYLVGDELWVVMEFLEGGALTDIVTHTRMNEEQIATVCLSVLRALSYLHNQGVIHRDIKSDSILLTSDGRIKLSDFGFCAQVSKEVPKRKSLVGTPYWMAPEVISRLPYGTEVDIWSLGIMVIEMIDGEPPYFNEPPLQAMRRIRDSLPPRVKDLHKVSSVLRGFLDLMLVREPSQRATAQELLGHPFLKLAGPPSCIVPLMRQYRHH

[20] = molecular target: T1, Tyrosine-protein kinase SYK (Homo sapiens, UniProt P43405); experiment: Competitive binding affinity to human SYK
In short: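 Kd was then determined for the kinases affected at that concentration.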

[21] = Oral bioavailability in Beagle dog at 0.3 mg/kg; assay type: ADME, organism-based, Canis lupus familiaris; details: in vivo; in short: as §5
[22] = Drug uptake in blood of Lewis rat collagen-induced arthritis model at 10 mg/kg, po qd administered on day 15 post immunization measured at 8 hrs on day 18; assay type: ADME, organism-based; design: dose 10 mg/kg, route oral; details: read-out: Drug uptake; in short: as §1
[23] = Clearance in Beagle dog at 0.1 mg/kg, iv and 0.3 mg/kg, po; assay type: ADME, organism-based, Canis lupus familiaris; details: in vivo
In short: (§6)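 One-in-one dosing in Beagle dogs: i.v. 0.1 mg/kg in NMP/PEG200 (3:7); p.o. 0.3 mg/kg in MC/water (0.5:99.5). Exposure values dose normalized.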

[24] = Drug uptake in blood of Lewis rat collagen-induced arthritis model at 3 mg/kg, po qd administered on day 15 post immunization measured at 4 hrs on day 18; assay type: ADME, organism-based; design: dose 3 mg/kg, route oral; details: read-out: Drug uptake; in short: as §1
[25] = Volume of distribution at steady state in Sprague-Dawley rat at 1 mg/kg, iv and 3 mg/kg, po administered as cassette dosing; assay type: ADME, organism-based; details: in vivo, read-out: Vdss
In short: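 Rats were dosed i.v. at 1 mg/kg in NMP/PEG200 (3:7) and p.o. at 3 mg/kg in CMC/water/Tween (0.5:99:0.5). PK parameters were derived from blood concentration–time curves for both routes.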

Rattus norvegicus [26] = experiment: In vivo inhibition of Syk in Lewis rat assessed as reduction in FcgR-induced SLP76 phosphorylation in peripheral blood monocytes at 22 mg/kg, po measured after 2 hrs relative to vehicle-treated control; assay type: functional; in short: as §3
Canis familiaris [27] = experiment: Dose normalized AUC in Beagle dog at 0.1 mg/kg, iv; assay type: ADME, organism-based, Canis lupus familiaris; design: dose 0.1 mg/kg, route intravenous; details: in vivo; in short: as §6
[28] = molecular target: T1, Tyrosine-protein kinase SYK; experiment: Inhibition of Syk in anti-igM stimulated human Ramos B cells assessed as phospho-BLNK level preincubated for 30 mins followed by anti-IgM stimulation measured after 15 mins by flow cytometric analysis; assay type: cell-based
Rattus norvegicus [29] = experiment: In vivo inhibition of Syk in Lewis rat assessed as reduction in FcgR-induced SLP76 phosphorylation in peripheral blood monocytes at 22 mg/kg, po measured after 4 hrs relative to vehicle-treated control; assay type: functional; in short: as §3
[30] = molecular target: T1, Tyrosine-protein kinase SYK; experiment: Inhibition of Syk in anti-CD32 stimulated CD14+ human monocytes assessed as phospho-SLP76 level preincubated for 30 mins followed by anti-CD32 stimulation measured after 5 mins by flow cytometric analysis

Sequence of Proto-oncogene tyrosine-protein kinase ROS (P08922 whole entry): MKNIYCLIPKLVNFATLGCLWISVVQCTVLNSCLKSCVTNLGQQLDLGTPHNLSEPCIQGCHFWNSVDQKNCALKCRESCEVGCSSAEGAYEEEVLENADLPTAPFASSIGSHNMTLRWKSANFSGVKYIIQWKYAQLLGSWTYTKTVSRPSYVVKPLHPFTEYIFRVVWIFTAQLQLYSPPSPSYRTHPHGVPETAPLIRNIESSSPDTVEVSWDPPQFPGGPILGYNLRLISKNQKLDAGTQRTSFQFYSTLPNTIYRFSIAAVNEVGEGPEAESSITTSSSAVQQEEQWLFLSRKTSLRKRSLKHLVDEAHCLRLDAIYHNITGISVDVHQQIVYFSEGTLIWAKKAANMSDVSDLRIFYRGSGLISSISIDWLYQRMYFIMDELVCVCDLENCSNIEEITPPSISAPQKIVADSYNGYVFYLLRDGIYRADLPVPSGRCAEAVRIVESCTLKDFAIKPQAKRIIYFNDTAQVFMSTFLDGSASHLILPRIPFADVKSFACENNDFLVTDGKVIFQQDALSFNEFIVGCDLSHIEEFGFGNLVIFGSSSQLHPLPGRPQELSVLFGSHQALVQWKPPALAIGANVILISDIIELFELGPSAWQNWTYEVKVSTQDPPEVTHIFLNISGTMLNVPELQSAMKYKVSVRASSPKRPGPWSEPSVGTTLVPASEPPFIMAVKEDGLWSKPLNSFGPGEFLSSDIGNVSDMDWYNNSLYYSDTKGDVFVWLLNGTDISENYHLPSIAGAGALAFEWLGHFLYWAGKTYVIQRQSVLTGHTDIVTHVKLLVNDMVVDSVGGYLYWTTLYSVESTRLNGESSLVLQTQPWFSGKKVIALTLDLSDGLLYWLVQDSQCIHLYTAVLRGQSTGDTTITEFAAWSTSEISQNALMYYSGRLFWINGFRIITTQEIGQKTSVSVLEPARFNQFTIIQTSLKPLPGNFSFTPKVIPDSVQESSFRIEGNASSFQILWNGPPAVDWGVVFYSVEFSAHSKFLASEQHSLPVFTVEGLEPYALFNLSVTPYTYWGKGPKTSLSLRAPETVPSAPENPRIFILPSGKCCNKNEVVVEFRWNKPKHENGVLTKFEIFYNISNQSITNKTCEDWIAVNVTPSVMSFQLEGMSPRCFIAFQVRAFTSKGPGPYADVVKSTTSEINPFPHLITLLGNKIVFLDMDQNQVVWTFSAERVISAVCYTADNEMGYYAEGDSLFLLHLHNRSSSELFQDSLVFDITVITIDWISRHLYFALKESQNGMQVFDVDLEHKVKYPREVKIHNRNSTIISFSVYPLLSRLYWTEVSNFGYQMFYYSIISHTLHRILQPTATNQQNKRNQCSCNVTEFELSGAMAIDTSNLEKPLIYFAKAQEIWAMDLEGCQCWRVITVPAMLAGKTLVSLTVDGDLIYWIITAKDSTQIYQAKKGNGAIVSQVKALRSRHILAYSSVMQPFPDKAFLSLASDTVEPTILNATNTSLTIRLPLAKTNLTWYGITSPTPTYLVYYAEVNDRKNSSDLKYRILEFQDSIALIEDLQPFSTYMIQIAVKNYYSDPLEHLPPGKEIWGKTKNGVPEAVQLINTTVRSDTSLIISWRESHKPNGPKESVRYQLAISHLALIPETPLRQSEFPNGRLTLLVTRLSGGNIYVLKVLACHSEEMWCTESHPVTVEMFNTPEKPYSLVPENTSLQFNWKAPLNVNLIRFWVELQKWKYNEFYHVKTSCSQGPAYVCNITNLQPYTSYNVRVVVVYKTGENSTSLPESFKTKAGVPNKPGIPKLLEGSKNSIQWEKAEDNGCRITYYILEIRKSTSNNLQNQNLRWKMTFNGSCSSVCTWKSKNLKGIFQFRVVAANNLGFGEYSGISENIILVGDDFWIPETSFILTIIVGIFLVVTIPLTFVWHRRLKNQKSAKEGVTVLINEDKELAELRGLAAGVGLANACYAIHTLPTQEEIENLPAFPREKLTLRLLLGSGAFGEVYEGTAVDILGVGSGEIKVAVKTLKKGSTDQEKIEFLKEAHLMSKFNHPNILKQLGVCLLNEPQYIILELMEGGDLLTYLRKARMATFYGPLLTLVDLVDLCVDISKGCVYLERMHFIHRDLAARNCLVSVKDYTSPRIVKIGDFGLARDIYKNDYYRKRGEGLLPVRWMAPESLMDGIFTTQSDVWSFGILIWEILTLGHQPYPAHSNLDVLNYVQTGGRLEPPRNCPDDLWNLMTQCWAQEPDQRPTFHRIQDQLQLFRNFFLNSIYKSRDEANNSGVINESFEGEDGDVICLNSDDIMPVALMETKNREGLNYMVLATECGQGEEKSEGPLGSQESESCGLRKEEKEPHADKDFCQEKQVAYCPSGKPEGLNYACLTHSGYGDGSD

With `NC(=O)c1nnc(N[C@@H]2CCCC[C@@H]2N)nc1Nc1cccc2cc[nH]c12` the Kd [1] was 120 nM, the concentration at 24 h [2] was 461 nM and the Activity (Canis familiaris [3]) was “Toxic”. The Kd [4] was 67 nM, the clearance [5] was 31 mL/min/kg and the concentration at 24 h [6] was 156 nM. It also gave a concentration at 2 h [7] of 900 nM, a concentration at 4 h [8] of 1100 nM and a Cmax/dose (Rattus norvegicus [9]) of 80 nM. The concentration at 8 h [10] was 65 nM, the Activity (Canis familiaris [11]) was “Toxic” and the IC50 [12] was 25900 nM. For the same compound, the Activity (Canis familiaris [13]) was “Non-toxic”, the Activity (Rattus norvegicus [14]) was “Active” and the concentration at 8 h [15] was 1720 nM. For the same compound, the Activity (Rattus norvegicus [16]) was “Active”, the Activity (Rattus norvegicus [17]) was “Toxic” and the MRT [18] was 8.4 h. For the same compound, the Kd [19] was 12 nM, the Kd [20] was 0.64 nM and the bioavailability [21] was 54%. For the same compound, the concentration at 8 h [22] was 349 nM, the clearance [23] was 11 mL/min/kg and the concentration at 4 h [24] was 126 nM. For the same compound, the Vd [25] was 16.4 L/kg, the inhibition in vivo at 22 mg/kg (Rattus norvegicus [26]) was 90% and the AUC/dose (Canis familiaris [27]) was 3414 nM·h. The IC50 [28] was 99 nM, the inhibition in vivo at 22 mg/kg (Rattus norvegicus [29]) was 85% and the IC50 [30] was 367 nM.
